Reference: ChEMBL document CHEMBL1154474, “Pharmacophore based discovery of potential antimalarial agent targeting haem detoxification pathway” (Eur J Med Chem, 2008)
Values joined by “and” are separate entries in the source; they are usually repeats but may differ in a detail not shown here. Equal values may be shown once. Where a name gives a salt, the structure may show the parent alone.

system: Plasmodium falciparum; experiment: Antimalarial activity against chloroquine-resistant Plasmodium falciparum K1 by [3H]hypoxanthine uptake; format: functional, organism-based; details: not given

Compound	IC50 [nM]
N=C(N)c1ccc(OCCCOc2ccc(C(=N)N)cc2)cc1 [PROPAMIDINE]	5.6
N=C(N)c1ccc(/N=N/Nc2ccc(C(=N)N)cc2)cc1 [DIMINAZENE]	190
N=C(N)c1ccc(/C=C/c2ccc(C(=N)N)cc2)cc1 [STILBAMIDINE]	27

system: Plasmodium falciparum; experiment: Antimalarial activity against chloroquine-resistant Plasmodium falciparum K1 after 72 hrs; format: functional, organism-based; details: K1, 72 h

Compound	IC50 [nM]
O=C1CC(c2ccc(C(F)(F)F)cc2)CC2C1C(=O)c1cc(Cl)ccc1N2O (centres undefined)	400
CN(C)CCC/N=C1\CC(c2ccc(Cl)cc2Cl)CC2Nc3ccc(Cl)cc3C(=O)C12 (centres undefined)	9.5
O=C1CC(c2ccc(Cl)cc2Cl)CC2Sc3ccc(Cl)cc3C(=O)C12 (centres undefined)	16

system: Plasmodium falciparum; experiment: Antimalarial activity against chloroquine and pyrimethamine-resistant Plasmodium falciparum K1 after 24 hrs by [3H]hypoxanthine uptake; format: functional, organism-based; details: not given

Compound	IC50
CN(C)c1ccc(Nc2c3ccccc3nc3cc(N)ccc23)cc1	800 nM and 350 nM

same assay, conditions: Plasmodium falciparum, K1

Compound	IC50 [nM]
CN(C)c1ccc(Nc2c3ccccc3nc3cc(Cl)ccc23)cc1	1100
CS(=O)(=O)Nc1ccc(Nc2c3ccccc3nc3cc(Cl)ccc23)cc1	1000
NS(=O)(=O)c1ccc(Nc2c3ccc(Cl)cc3nc3cc(Cl)ccc23)cc1	620
CNc1ccc(Nc2c3ccccc3nc3cc(Cl)ccc23)cc1	1200
CS(=O)(=O)Nc1ccc(Nc2c3ccc(Cl)cc3nc3cc(Cl)ccc23)cc1	350

system: not listed separately; experiment: Ionisation constant for the compound; format: physicochemical; details: not given
Method in brief: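 Spectrophotometric pKa determination on a UV spectrometer, with measurements in buffers from pH 5.8 to 11.2 and in 0.1 M NaOH and 0.1 M HCl. The pH 5.8–8.0 buffers were made from 0.1 M KH2PO4/K2HPO4, and the pH 8.4–11.2 buffers from 0.1 M glycine with 0.1 M NaOH. Two constants (pKa1, pKa2) were reported.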

Compound	pKa
CCOc1ccc(/C=C/C(=N\NC(=O)c2cccnc2)c2ccc(O)cc2)cc1OC	6.87

system: Plasmodium falciparum; experiment: Antimalarial activity against chloroquine-resistant Plasmodium falciparum K1; format: functional, organism-based; details: not given

Compound	IC50 [nM]
CN(C)CCCN(C)CCCN1c2ccccc2Sc2ccccc21	1000
C[n+]1c2ccccc2cc2[n-]c3ccccc3c21 [CRYPTOLEPINE HYDROCHLORIDE]	100000
C[n+]1c2ccccc2cc2[nH]c3cc([N+](=O)[O-])cc([N+](=O)[O-])c3c21	650
CN(C)CCCC(=O)Nc1ccc2c(c1)Sc1ccc(Cl)cc1N2CCCN(C)C	2000
CN(CCCNc1nc2ccc(Cl)cc2n2cccc12)CCCNc1nc2ccc(Cl)cc2n2cccc12	280
CCN(CC)CCCC(C)Nc1cc(CCCCCCCCCCCCc2cc(NC(C)CCCN(CC)CC)c3ccccc3n2)nc2ccccc12 (centres undefined)	16
CCN(CC)CCCC(C)Nc1cc(CCCCCCCCCCc2cc(NC(C)CCCN(CC)CC)c3ccccc3n2)nc2ccccc12 (centres undefined)	17
C[n+]1c2ccc(Br)cc2cc2[nH]c3ccc([N+](=O)[O-])cc3c21	100000
C[n+]1c2ccc(Cl)c(Cl)c2cc2[nH]c3ccccc3c21	440
CN(C)CCCC(=O)Nc1ccc2c(c1)Sc1ccc(Cl)cc1N2C	7000
CN(C)CCCN(CCCN(C)C)CCCN1c2ccccc2Sc2ccc(Cl)cc21	420
C[n+]1c2ccccc2cc2[nH]c3c([N+](=O)[O-])cccc3c21	6300
C[n+]1c2ccc(Cl)cc2cc2[nH]c3cc(Cl)ccc3c21	45
C[n+]1c2ccccc2c(C(=O)O)c2[nH]c3ccc(Br)cc3c21	260
CN(C)CCCN1c2ccc(NCc3cnc[nH]3)cc2Sc2ccc(Cl)cc21	1800

system: Plasmodium falciparum; experiment: Antimalarial activity against chloroquine-resistant Plasmodium falciparum K1 after 48 hrs by [G-3H]hypoxanthine uptake; format: functional, organism-based; details: K1, 48 h

Compound	IC50 [nM]
Oc1ccc(Nc2ccnc3cc(Cl)ccc23)cc1	2300
CCN(CC)Cc1cc(Nc2ccnc3cc(Cl)ccc23)cc(-c2ccc(Cl)cc2)c1 [DEHYDROXY TEBAQUINE]	69.3
CC(C)(C)NCc1cc(Cc2ccnc3cc(Cl)ccc23)ccc1O	9.1
Oc1ccc(Cc2ccnc3cc(Cl)ccc23)cc1CN1CCCC1	11.5
CCN(CC)Cc1cc(Nc2ccnc3cc(Cl)ccc23)cc(-c2ccc(Cl)cc2)c1F	69
CCCCN(CCCC)CCC(C)c1cc2c(Cl)cc(Cl)cc2c2cc(C(F)(F)F)ccc12 (centres undefined)	2.8
CCN(CC)Cc1cc(Nc2ccncc2)ccc1O	1300
CC(CCCN)Nc1ccnc2cc(Cl)ccc12 (centres undefined) [BIDESETHYL CHLOROQUINE]	1340
C=CC1CN2CCC1C[C@@H]2[C@@H](O)c1ccnc2ccc(OC)cc12 (single isomer, unassigned) [QUINIDINE]	51
NCc1cc(Cc2ccnc3cc(Cl)ccc23)ccc1O	166
CC(c1cc(C(F)(F)F)nc2c(C(F)(F)F)cccc12)C1CCCCN1 (centres undefined)	9.4
C=CC1CN2CCC1C[C@H]2[C@H](O)c1ccnc2ccc(OC)cc12 (single isomer, unassigned) [QUININE]	81
CCN(CC)CCCC(C)Nc1c2ccc(Cl)cc2nc2ccc(OC)cc12 (centres undefined) [QUINACRINE]	43
CC(C)(C)NCc1cc(Nc2ccnc3cc(Cl)ccc23)cc(-c2ccc(Cl)cc2)c1O [TEBUQUINE]	13
CCN(CC)Cc1cc(Cc2ccnc3cc(Cl)ccc23)ccc1O	18
CC(CCCN1CCCC1)Nc1ccnc2cc(Cl)ccc12 (centres undefined) [Chloroquine-pyrolidinyl]	89.6
C=C[C@@H]1CN2CC[C@@H]1C[C@@H]2[C@@H](O)c1ccnc2ccccc12	90.6
C=C[C@@H]1CN2CC[C@@H]1C[C@H]2[C@H](O)c1ccnc2ccccc12	56.2
CCN(CC)CCCC(C)NC1=CC=NCC1 (centres undefined)	15100
CCNCc1cc(Cc2ccnc3cc(Cl)ccc23)ccc1O	38.8
Oc1c(CN2CCCC2)cc(Nc2c3ccccc3nc3cc(Cl)ccc23)cc1CN1CCCC1	9.1
